# Assay results: ChEMBL document CHEMBL4052665, “Synthesis and pharmacological evaluation of glycine amide derivatives as novel vascular adhesion protein-1 inhibitors without CYP3A4 and CYP2C19 inhibition” (Bioorg Med Chem, 2017)
# The source made the active and inactive calls. The calls are words filed in the database; no cut-off is given here.
# How the values were obtained:
# [1] = molecular target: T1, Amine oxidase [copper-containing] 3 (Homo sapiens, UniProt Q16853); test: Inhibition of human VAP-1 expressed in CHO cells using 14C-benzylamine as substrate preincubated for 20 mins followed by substrate addition measured after 1 hr by scintillation spectrometric analysis; type: cell-based
# T1 sequence (Q16853 whole entry): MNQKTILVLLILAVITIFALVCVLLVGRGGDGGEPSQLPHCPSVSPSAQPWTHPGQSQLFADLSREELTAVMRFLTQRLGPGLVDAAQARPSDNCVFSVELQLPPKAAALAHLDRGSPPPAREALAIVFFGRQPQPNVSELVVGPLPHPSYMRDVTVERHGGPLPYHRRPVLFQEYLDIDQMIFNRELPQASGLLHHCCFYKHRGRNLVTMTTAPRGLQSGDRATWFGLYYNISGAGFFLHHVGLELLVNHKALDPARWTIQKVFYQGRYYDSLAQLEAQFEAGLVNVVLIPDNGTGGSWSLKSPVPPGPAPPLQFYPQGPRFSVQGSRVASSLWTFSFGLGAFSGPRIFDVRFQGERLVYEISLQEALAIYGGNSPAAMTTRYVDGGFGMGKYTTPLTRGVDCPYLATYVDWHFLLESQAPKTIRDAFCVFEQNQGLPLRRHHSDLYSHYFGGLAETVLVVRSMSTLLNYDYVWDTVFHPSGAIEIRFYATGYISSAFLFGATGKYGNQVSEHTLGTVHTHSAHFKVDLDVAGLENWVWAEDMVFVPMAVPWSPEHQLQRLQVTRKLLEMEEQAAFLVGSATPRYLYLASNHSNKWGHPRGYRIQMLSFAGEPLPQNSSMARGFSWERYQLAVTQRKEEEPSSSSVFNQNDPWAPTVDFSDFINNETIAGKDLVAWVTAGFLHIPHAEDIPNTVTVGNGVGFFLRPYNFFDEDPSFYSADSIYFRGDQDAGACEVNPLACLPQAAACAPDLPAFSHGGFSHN
# CYP3A4 = CYP3A4 (Homo sapiens, UniProt P08684); test: Inhibition of CYP3A4 in human liver microsomes assessed as residual activity at 5 uM using midazolam as substrate after 20 mins by LC-MS/MS analysis; type: ADME; details: probe midazolam, read-out: Activity
# In short: (§1)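 Pooled human liver microsomes (0.1 mg/mL) in 100 mM Na-K phosphate pH 7.4 with 1 mM NADPH. Test compound at 5 μM was co-incubated with a probe cocktail including midazolam (1.5 μM) and S-mephenytoin (30 μM) at 37 °C for 20 min. The reaction was stopped with 80% acetonitrile. 1'-Hydroxymidazolam (CYP3A4) and 4'-hydroxymephenytoin (CYP2C19) were measured by LC-MS/MS. Residual activity = activity with compound / vehicle activity × 100.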
# CYP2C19 = CYP2C19 (Homo sapiens, UniProt P33261); test: Inhibition of CYP2C19 in human liver microsomes assessed as residual activity at 5 uM using S-mephenytoin as substrate after 20 mins by LC-MS/MS analysis; type: ADME; details: probe S-mephenytoin, read-out: Activity; in short: as §1
# [2] = molecular target: T2, Amine oxidase [copper-containing] 3 (Rattus norvegicus, UniProt O08590); test: Inhibition of rat VAP-1 expressed in CHO cells using 14C-benzylamine as substrate preincubated for 20 mins followed by substrate addition measured after 1 hr by scintillation spectrometric analysis; type: cell-based
# T2 sequence (O08590 whole entry): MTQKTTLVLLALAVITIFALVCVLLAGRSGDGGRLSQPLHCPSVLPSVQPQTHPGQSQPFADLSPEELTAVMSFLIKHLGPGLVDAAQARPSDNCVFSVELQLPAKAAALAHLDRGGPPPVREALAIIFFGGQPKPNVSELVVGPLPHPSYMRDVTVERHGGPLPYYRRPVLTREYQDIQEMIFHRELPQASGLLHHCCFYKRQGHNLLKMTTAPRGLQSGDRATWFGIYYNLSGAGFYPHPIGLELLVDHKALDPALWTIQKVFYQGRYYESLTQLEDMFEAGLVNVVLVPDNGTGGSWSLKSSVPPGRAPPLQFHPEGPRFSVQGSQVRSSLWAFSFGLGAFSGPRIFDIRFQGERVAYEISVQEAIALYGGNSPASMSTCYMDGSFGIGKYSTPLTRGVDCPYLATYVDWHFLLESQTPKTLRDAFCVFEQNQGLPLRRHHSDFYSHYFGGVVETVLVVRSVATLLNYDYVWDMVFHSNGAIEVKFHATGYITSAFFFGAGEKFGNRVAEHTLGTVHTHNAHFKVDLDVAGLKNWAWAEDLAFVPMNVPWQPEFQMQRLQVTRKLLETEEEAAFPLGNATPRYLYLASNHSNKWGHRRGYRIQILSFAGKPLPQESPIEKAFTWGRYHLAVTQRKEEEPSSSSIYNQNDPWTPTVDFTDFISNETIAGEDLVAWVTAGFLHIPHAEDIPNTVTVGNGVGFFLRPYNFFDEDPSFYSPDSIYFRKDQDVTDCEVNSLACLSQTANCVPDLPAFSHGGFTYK
# Rattus norvegicus [3] = test: Inhibition of VAP-1 in Wistar rat plasma at 1 mg/kg, po using 14C-benzylamine as substrate preincubated for 20 mins followed by substrate addition measured after 1 hr by scintillation spectrometric analysis; type: functional
# In short: (§2)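 Male Wistar rats (n = 4) dosed orally. Tail-vein blood was taken under ether anaesthesia before dosing and at 1 or 6 h after. Plasma was kept at -80 °C. 100 μL plasma was reacted with 14C-benzylamine at 37 °C for 2 h. Non-specific activity was measured with 1 mmol/L FR299676 and subtracted. 14C-Benzaldehyde was counted by liquid scintillation. Inhibition ratio = fall from the pre-dose activity, in %.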
# Rattus norvegicus [4] = test: Inhibition of VAP-1 in Wistar rat plasma at 1 mg/kg, po using 14C-benzylamine as substrate preincubated for 20 mins followed by substrate addition measured after 6 hr by scintillation spectrometric analysis; type: functional; in short: as §2
# [5] = Aqueous solubility of the compound in solution at pH 6.8; type: physicochemical
# [6] = Aqueous solubility of the compound in solution at pH 6.8 in presence of 15 mM sodium taurocholate; type: physicochemical; details: aqueous solution with 15 mM sodium taurocholate
# Rattus norvegicus [7] = test: Inhibition of VAP-1 in Wistar rat plasma at 0.3 mg/kg, po using 14C-benzylamine as substrate preincubated for 20 mins followed by substrate addition measured after 1 hr by scintillation spectrometric analysis; type: functional; in short: as §2
# Rattus norvegicus [8] = test: Inhibition of VAP-1 in Wistar rat plasma at 0.3 mg/kg, po using 14C-benzylamine as substrate preincubated for 20 mins followed by substrate addition measured after 6 hr by scintillation spectrometric analysis; type: functional; in short: as §2
# [9] = AUC (0 to 24 hrs) in Wistar rat at 1 mg/kg, iv by LC-MS/MS analysis; type: ADME, organism-based; design: dose 1 mg/kg, time < 24 hr, route intravenous; details: in vivo
# In short: (§3)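 Male Wistar rats, fasted about 18 h, dosed at 1 mg/kg iv (solution in 5% DMSO in water) or orally, n = 3. Plasma was deproteinated with acetonitrile and the compound was quantified by LC-MS/MS. Parameters came from non-compartmental analysis.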
# [10] = AUC (0 to 24 hrs) in Wistar rat at 1 mg/kg, po by LC-MS/MS analysis; type: ADME, organism-based; design: dose 1 mg/kg, time < 24 hr, route oral; details: in vivo; in short: as §3
# [11] = Cmax in Wistar rat at 1 mg/kg, po by LC-MS/MS analysis; type: ADME, organism-based; design: dose 1 mg/kg, route oral; details: in vivo; in short: as §3
# [12] = Total clearance in Wistar rat at 1 mg/kg, iv by LC-MS/MS analysis; type: ADME, organism-based; details: in vivo; in short: as §3
# [13] = Half life in Wistar rat at 1 mg/kg, iv by LC-MS/MS analysis; type: ADME, organism-based; details: in vivo; in short: as §3
# [14] = Half life in Wistar rat at 1 mg/kg, po by LC-MS/MS analysis; type: ADME, organism-based; details: in vivo; in short: as §3
# [15] = Volume of distribution at steady state in Wistar rat at 1 mg/kg, iv by LC-MS/MS analysis; type: ADME, organism-based; details: in vivo, read-out: Vdss; in short: as §3
# [16] = Oral bioavailability in Wistar rat at 1 mg/kg by LC-MS/MS analysis; type: ADME, organism-based; details: in vivo; in short: as §3
# Rattus norvegicus [17] = test: In vivo inhibition of VAP-1 in STZ-induced diabetic Sprague-Dawley rat assessed as reduction in proteinuria progression at 0.3 to 1 mg/kg, po for 4 weeks measured after 24 hrs by Bradford colorimetric assay; type: functional, organism-based
# In short: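 Male SD rats (6 weeks old) given STZ 65 mg/kg ip in citrate-buffered saline pH 4.5; sham rats got buffer. Groups were set by plasma glucose and body weight at day 3. Dosing was oral in 0.5% MC, 5 mL/kg, once daily for 4 weeks. 24-h metabolic-cage urine was collected in week 4 and protein measured by Bradford assay; excretion = concentration × urine volume. Mean ± SEM; Dunnett's test against STZ control.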
# Rattus norvegicus [18] = test: In vivo inhibition of VAP-1 in STZ-induced diabetic Sprague-Dawley rat plasma at 0.3 to 1 mg/kg, po for 4 weeks measured after 24 hrs after final dose using 14C-benzylamine as substrate by scintillation spectrometric analysis; type: functional, organism-based
# In short: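 STZ-diabetic SD rats (65 mg/kg ip) dosed orally once daily for 4 weeks in 0.5% MC. Suborbital blood was taken under ether 24 h after the last dose. 50 μL plasma was reacted with 14C-benzylamine at 37 °C for 1 h, minus non-specific activity measured with 1 mmol/L FR299676. Liquid scintillation counting; mean ± SEM, Dunnett's test against STZ control.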
# [19] = Plasma concentration in Wistar rat at 1 mg/kg, po after 1 hr post dose by LC-MS/MS analysis; type: ADME, organism-based; in short: as §3
# [20] = Plasma concentration in Wistar rat at 1 mg/kg, po after 6 hrs post dose by LC-MS/MS analysis; type: ADME, organism-based; in short: as §3
# Sequence of CYP2C19 (P33261 whole entry): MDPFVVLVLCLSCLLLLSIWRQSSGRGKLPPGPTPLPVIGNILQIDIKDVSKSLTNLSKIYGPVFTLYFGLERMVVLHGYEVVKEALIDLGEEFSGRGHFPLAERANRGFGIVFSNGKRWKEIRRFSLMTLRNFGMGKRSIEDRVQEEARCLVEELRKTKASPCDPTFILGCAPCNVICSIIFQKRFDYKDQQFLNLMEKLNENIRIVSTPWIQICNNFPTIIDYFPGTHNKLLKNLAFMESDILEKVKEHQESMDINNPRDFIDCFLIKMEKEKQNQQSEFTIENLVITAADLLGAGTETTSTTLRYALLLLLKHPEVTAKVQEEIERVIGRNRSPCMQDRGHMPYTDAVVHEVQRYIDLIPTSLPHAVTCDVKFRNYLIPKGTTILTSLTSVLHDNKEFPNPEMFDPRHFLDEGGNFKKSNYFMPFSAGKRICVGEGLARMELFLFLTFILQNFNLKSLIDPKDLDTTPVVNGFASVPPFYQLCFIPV
# Sequence of CYP3A4 (P08684 whole entry): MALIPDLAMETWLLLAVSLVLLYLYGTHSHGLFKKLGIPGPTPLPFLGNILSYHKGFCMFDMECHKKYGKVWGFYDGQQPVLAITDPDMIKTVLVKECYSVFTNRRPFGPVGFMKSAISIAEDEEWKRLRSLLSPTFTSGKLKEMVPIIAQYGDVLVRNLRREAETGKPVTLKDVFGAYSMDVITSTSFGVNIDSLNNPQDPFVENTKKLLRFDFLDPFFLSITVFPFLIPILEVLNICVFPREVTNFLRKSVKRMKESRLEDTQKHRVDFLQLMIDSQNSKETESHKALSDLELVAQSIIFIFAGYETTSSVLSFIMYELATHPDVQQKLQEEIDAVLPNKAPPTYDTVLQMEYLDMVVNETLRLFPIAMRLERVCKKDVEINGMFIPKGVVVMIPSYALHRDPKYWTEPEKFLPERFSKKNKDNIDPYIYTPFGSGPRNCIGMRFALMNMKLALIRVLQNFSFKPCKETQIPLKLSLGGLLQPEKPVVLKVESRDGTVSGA
structure (smiles),measurement,setting,value
CN(Cc1cccc(-c2cnc(N3CCC[C@@H]3CO)nc2)c1)C(=O)CN,IC50,[1],300 nM
CN(Cc1cccc(-c2cnc(N3CCC[C@H]3CO)nc2)c1)C(=O)CN,IC50,[1],240 nM
CN(Cc1cccc(-c2cnc(N3CCC(C(=O)O)CC3)nc2)c1)C(=O)CN,IC50,[1],1700 nM
same,"activity at 20 min, 5 µM",CYP3A4,112%
same,"activity at 20 min, 5 µM",CYP2C19,104%
CN(Cc1cccc(-c2cnc(N3CCC(CCC(=O)O)CC3)nc2)c1)C(=O)CN,IC50,[1],140 nM
same,"activity at 20 min, 5 µM",CYP3A4,108%
same,"activity at 20 min, 5 µM",CYP2C19,119%
CN(Cc1cccc(-c2cnc(N3CCN(c4ccc(C(=O)O)cc4)CC3)nc2)c1)C(=O)CN.Cl.Cl,IC50,[1],24 nM
same,IC50,[2],10 nM
same,"activity at 20 min, 5 µM",CYP3A4,100%
same,"activity at 20 min, 5 µM",CYP2C19,106%
same,inhibition in vivo at 1 mg/kg,Rattus norvegicus [3],68%
same,inhibition in vivo at 1 mg/kg,Rattus norvegicus [4],60%
same,solubility,[5],< 1 µM
same,solubility,[6],< 1 µM
CN(Cc1cccc(-c2ccc(N3CCOCC3)cc2)c1)C(=O)CN,"activity at 20 min, 5 µM",CYP3A4,57%
same,"activity at 20 min, 5 µM",CYP2C19,63%
CN(Cc1cccc(-c2ccc(N3CCOCC3)cc2)n1)C(=O)CN,IC50,[1],2000 nM
same,IC50,[2],160 nM
CN(Cc1cccc(-c2cnc(N3CCCCC3)nc2)c1)C(=O)CN,IC50,[1],250 nM
CN(Cc1cccc(-c2cnc(N3CCN(c4ccc(C(=O)O)cc4Cl)CC3)nc2)c1)C(=O)CN.Cl.Cl,"activity at 20 min, 5 µM",CYP3A4,98%
same,"activity at 20 min, 5 µM",CYP2C19,109%
same,inhibition in vivo at 1 mg/kg,Rattus norvegicus [3],96%
same,inhibition in vivo at 1 mg/kg,Rattus norvegicus [4],93%
same,inhibition in vivo at 0.3 mg/kg,Rattus norvegicus [7],64%
same,inhibition in vivo at 0.3 mg/kg,Rattus norvegicus [8],62%
same,solubility,[5],2.3 µM
same,solubility,[6],89.6 µM
same,AUC(0-t) at 24 h,[9],1920 ng·h/mL
same,AUC(0-t) at 24 h,[10],334 ng·h/mL
same,Cmax,[11],113 ng/mL
same,clearance,[12],8.69 mL/min/kg
same,half-life,[13],1.39 h
same,half-life,[14],1.29 h
same,Vd,[15],0.386 L/kg
same,bioavailability,[16],17.4%
same,inhibition,Rattus norvegicus [17],Active
same,inhibition,Rattus norvegicus [18],Active
same,concentration at 1 h,[19],111 ng/mL
same,concentration at 6 h,[20],7.1 ng/mL
